Assay results from ChEMBL document CHEMBL1129633, “Synthesis and pharmacological testing of dequalinium analogues as blockers of the apamin-sensitive Ca(2+)-activated K+ channel: variation of the length of the alkylene chain” (J Med Chem, 1996).

Columns and labels:
Rattus norvegicus [1] = species on record: Rattus norvegicus; experiment: Compound was tested for its ability to inhibit the after hyperpolarization which follows the action potential in rat sympathetic neurons.; format: functional, organism-based; conditions: Sympathetic neuron
Outline: (§1)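 Cultured neurons (3-10 days in culture); action potentials evoked every 5 s by depolarizing current pulses; drugs applied at known concentration in continuously flowing bath. AHP amplitude measured with and without compound for percent inhibition. Dequalinium tested on every cell; EMR = ratio of concentrations of compound and dequalinium giving 50% AHP inhibition in the same experiment. IC50 and EMR from simultaneous nonlinear least-squares Hill fits; each concentration tested on at least three neurons.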

Rattus norvegicus [2] = species on record: Rattus norvegicus; experiment: The equieffective molar ratio of the concentrations of the test compound and dequalinium that cause 50% inhibition of the after hyper polarization (AHP); format: functional; outline: as §1
Rattus norvegicus [3] = species on record: Rattus norvegicus; experiment: The equieffective molar ratio of the concentrations of the test compound and after hyperpolarization (AHP); format: functional

Structure (SMILES): Nc1cc[n+](CCCCCCCCCCCC[n+]2ccc(N)c3ccccc32)c2ccccc12
- IC50 (Rattus norvegicus [1]): 1700 nM
- EMR (Rattus norvegicus [2]): 1.8

Structure (SMILES): Nc1cc[n+](CCCCCCCCCC[n+]2ccc(N)c3ccccc32)c2ccccc12
- EMR (Rattus norvegicus [2]): 1.3

Structure (SMILES): Nc1cc[n+](CCCC[n+]2ccc(N)c3ccccc32)c2ccccc12
- IC50 (Rattus norvegicus [1]): 1800 nM
- EMR (Rattus norvegicus [2]): 3.2

Structure (SMILES): Nc1cc[n+](CCCCCC[n+]2ccc(N)c3ccccc32)c2ccccc12
- IC50 (Rattus norvegicus [1]): 2000 nM
- EMR (Rattus norvegicus [2]): 1.8

Structure (SMILES): Nc1cc[n+](CCC[n+]2ccc(N)c3ccccc32)c2ccccc12
- IC50 (Rattus norvegicus [1]): 4500 nM
- EMR (Rattus norvegicus [3]): 8.3

Structure (SMILES): Nc1cc[n+](CCCCC[n+]2ccc(N)c3ccccc32)c2ccccc12
- IC50 (Rattus norvegicus [1]): 1000 nM
- EMR (Rattus norvegicus [2]): 1

Structure (SMILES): Nc1cc[n+](CCCCCCCC[n+]2ccc(N)c3ccccc32)c2ccccc12
- IC50 (Rattus norvegicus [1]): 2000 nM
- EMR (Rattus norvegicus [2]): 2.1

Structure (SMILES): Cc1cc(N)c2ccccc2[n+]1CCCCCCCCCC[n+]1c(C)cc(N)c2ccccc21.[Cl-].[Cl-] [DEQUALINIUM CHLORIDE]
- IC50 (Rattus norvegicus [1]): 900 nM
- EMR (Rattus norvegicus [3]): 1
